The source of these data is ChEMBL document CHEMBL4480390, “Cink4T, a quinazolinone-based dual inhibitor of Cdk4 and tubulin polymerization, identified via ligand-based virtual screening, for efficient anticancer therapy” (Eur J Med Chem, 2019).

Activity calls are given as the source filed them. No cut-off for these calls is given here.

Test [1] concerns the target Cyclin-dependent kinase 4/cyclin D1 (Homo sapiens, UniProt P11802). As to the kind of experiment: Inhibition of recombinant human N-terminal GST-tagged CDK4 (S4 to E303 residues)/Cyclin D1 (Q4 to I295 residues) expressed in sf9 cells using RBCTF as substrate measured after 1 hr by ADP-glo luminescence assay. The method in brief: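 ADP-Glo luminescence assay of Cdk4–cyclin D1 with RBCTF substrate, 200 ng enzyme, ATP 125 µM (2.5x working mix), Tris/MgCl2/BSA/DTT/MnCl2 buffer, 1 h at 21°C, then two 40-min reagent steps. IC50 from a four-parameter variable-slope sigmoidal fit of inhibition against concentration; mean ± SD from three independent experiments.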

Test [2] concerns the target CDK9/cyclin T1 (Homo sapiens, UniProt P50750). As to the kind of experiment: Inhibition of N-terminal GST-HIS6 fusion protein tagged human full length CDK9 (M1 to F372 residues)/N-terminal HIS6-fused human Cyclin-T1 (M1 to K726 residues) expressed in Sf9 cells using RBCTF as substrate measured after 1 hr by ADP-glo luminescence assay.
Test [3] addresses T1, Cytochrome P450 1B1 (Homo sapiens, UniProt Q16678).
T1 sequence (Q16678 whole entry): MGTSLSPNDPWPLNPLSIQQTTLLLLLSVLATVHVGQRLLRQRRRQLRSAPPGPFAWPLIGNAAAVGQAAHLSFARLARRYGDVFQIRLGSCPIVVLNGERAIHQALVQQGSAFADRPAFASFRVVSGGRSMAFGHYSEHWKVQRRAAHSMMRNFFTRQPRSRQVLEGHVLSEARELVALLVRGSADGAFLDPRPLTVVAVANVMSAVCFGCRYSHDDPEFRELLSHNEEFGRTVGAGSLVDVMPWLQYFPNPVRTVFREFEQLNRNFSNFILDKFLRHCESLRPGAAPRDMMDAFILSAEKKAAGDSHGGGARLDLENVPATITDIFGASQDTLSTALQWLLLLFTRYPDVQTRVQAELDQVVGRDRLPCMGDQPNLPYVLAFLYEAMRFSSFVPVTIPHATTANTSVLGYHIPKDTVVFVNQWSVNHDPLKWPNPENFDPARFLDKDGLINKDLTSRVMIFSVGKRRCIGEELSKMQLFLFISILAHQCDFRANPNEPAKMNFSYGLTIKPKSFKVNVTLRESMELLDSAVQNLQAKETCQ
As to the kind of experiment: Inhibition of recombinant human CYP1B1 expressed in baker's yeast-derived microsomes using 7-ethoxyresorufin as substrate by fluorescence assay.

Test [4] deals with Tubulin (Sus scrofa) (UniProt P02554+P02550). As to the kind of experiment: Inhibition of porcine tubulin polymerization incubated for 1 min by fluorescence based assay. It is filed as protein assay. The procedure, abridged:
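Compounds added from 10x stocks in duplicate and warmed at 37°C ≤1 min. Ice-cold tubulin pre-mix then added. Fluorescent reporter read at ex 360/em 460 nm for 60 min. Paclitaxel served as enhancer control, CaCl2 as inhibitor control.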

Test [5] relates to T47D. The test is described as follows: Cell cycle arrest in human T47D cells assessed as ratio of G1 to S phase at 0.75 uM measured after 18 hrs by propidium iodide staining based flow cytometry (reference value: 2.65). The test is classed as functional. On the technique in general: In flow cytometry, cells or beads pass a laser one at a time.
Test [6] has as its system T47D. The test is described as follows: Cell cycle arrest in human T47D cells assessed as accumulation at sub-G1 phase at 0.75 uM measured after 18 hrs by propidium iodide staining based flow cytometry relative to control. The test is classed as functional.
In test [7] the target is T2, Cyclin-dependent kinase 4/cyclin D1 (Homo sapiens) (UniProt P11802+P24385). As to the kind of experiment: Inhibition of CDK4/cyclin D1 in human T47D cells assessed as reduction in phosphorylation of pRb at Ser780 residues at 0.75 to 1.5 uM measured after 18 hrs by Western blot analysis. The test is classed as cell-based. The method in brief: (§1)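 T47D cells left untreated or treated 18 h at 0.75 or 1.5 µM. Western blots probed with phospho-specific pRb antibodies (Ser780, Ser795, Ser807/811) and a total-pRb antibody; HRP-conjugated secondary for detection.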
On the technique in general: A western blot detects proteins with antibodies after separation by electrophoresis.

Test [8] deals with T2, Cyclin-dependent kinase 4/cyclin D1 (Homo sapiens). The test is described as follows: Inhibition of CDK4/cyclin D1 in human T47D cells assessed as reduction in phosphorylation of pRb at Ser795 residues at 0.75 to 1.5 uM measured after 18 hrs by Western blot analysis. The test is classed as cell-based. The method in brief: as §1
Test [9] deals with T47D. As to the kind of experiment: Cell cycle arrest in human T47D cells assessed as accumulation at G0/G1 phase at 0.75 uM treated 18 hrs post serum-starvation measured after 18 hrs in presence of fresh medium containing FBS by propidium iodide staining based flow cytometry (reference value: 60.3%). The test is classed as functional.
Test [10] has as its system T47D. As to the kind of experiment: Cell cycle arrest in human T47D cells assessed as increase in accumulation at S phase at 0.75 uM treated 18 hrs post serum-starvation measured after 18 hrs in presence of fresh medium containing FBS by propidium iodide staining based flow cytometry relative to control. The test is classed as functional.
Test [11] deals with T47D. The test is described as follows: Cell cycle arrest in human T47D cells assessed as increase in accumulation at S phase at 1.5 uM treated 18 hrs post serum-starvation measured after 18 hrs in presence of fresh medium containing FBS by propidium iodide staining based flow cytometry relative to control. It is filed as functional.
Test [12] relates to Calu-1. As to the kind of experiment: Cell cycle arrest in human Calu1 cells assessed as accumulation at G0/G1 phase at 1.8 uM treated 18 hrs post serum-starvation measured after 18 hrs in presence of fresh medium containing FBS by propidium iodide staining based flow cytometry (reference value: 69.2%). The test is classed as functional.
The subject of test [13] is Calu-1. The test is described as follows: Cell cycle arrest in human Calu1 cells assessed as increase in accumulation at S phase at 0.9 uM treated 18 hrs post serum-starvation measured after 18 hrs in presence of fresh medium containing FBS by propidium iodide staining based flow cytometry relative to control. It is filed as functional.
In test [14] the test system is MDA-MB-468. The test is described as follows: Cell cycle arrest in human MDA-MB-468 cells assessed as accumulation at sub-G1 phase at 22 uM measured after 18 hrs by propidium iodide staining based flow cytometry relative to control. It is filed as functional.
For test [15], the system named is A549. As to the kind of experiment: Cell cycle arrest in human A549 cells assessed as ratio of G1 to S phase at 0.8 uM measured after 18 hrs by propidium iodide staining based flow cytometry (reference value: 2.7). The test is classed as functional.
Test [16] relates to A549. As to the kind of experiment: Cell cycle arrest in human A549 cells assessed as accumulation at G0/G1 phase at 1.6 uM measured after 18 hrs by propidium iodide staining based flow cytometry (reference value: 58%). The test is classed as functional.
Test [17] has as its system A549. The test is described as follows: Effect on CDK1 expression in human A549 cells at 0.8 to 1.6 uM measured after 18 hrs by Western blot analysis. It is filed as functional, cell-based.
The test system of test [18] is A549. The test is described as follows: Cell cycle arrest in human A549 cells assessed as ratio of G1 to S phase at 0.8 uM treated 32 hrs post mimosine addition measured after 18 hrs in presence of fresh medium by propidium iodide staining based flow cytometry (reference value: 2.5). It is filed as functional.
The test system of test [19] is A549. As to the kind of experiment: Cell cycle arrest in human A549 cells assessed as accumulation at G0/G1 phase at 0.8 uM treated 32 hrs post mimosine addition measured after 18 hrs in presence of fresh medium by propidium iodide staining based flow cytometry (reference value: 58%). It is filed as functional.
Test [20] relates to A549. As to the kind of experiment: Cell cycle arrest in human A549 cells assessed as accumulation at G2/M phase at 1.6 uM treated 32 hrs post mimosine addition measured after 18 hrs in presence of fresh medium by propidium iodide staining based flow cytometry (reference value: 14%). It is filed as functional.
For test [21], the system named is A549. The test is described as follows: cells. To be noted: Homo sapiens, A549, 72 h.
Test [22] has as its system MDA-MB-468. The test is described as follows: cells. To be noted: Homo sapiens, MDA-MB-468, 72 h.

Chain of CDK9/cyclin T1 (O60563 whole entry, the tested form may be a part): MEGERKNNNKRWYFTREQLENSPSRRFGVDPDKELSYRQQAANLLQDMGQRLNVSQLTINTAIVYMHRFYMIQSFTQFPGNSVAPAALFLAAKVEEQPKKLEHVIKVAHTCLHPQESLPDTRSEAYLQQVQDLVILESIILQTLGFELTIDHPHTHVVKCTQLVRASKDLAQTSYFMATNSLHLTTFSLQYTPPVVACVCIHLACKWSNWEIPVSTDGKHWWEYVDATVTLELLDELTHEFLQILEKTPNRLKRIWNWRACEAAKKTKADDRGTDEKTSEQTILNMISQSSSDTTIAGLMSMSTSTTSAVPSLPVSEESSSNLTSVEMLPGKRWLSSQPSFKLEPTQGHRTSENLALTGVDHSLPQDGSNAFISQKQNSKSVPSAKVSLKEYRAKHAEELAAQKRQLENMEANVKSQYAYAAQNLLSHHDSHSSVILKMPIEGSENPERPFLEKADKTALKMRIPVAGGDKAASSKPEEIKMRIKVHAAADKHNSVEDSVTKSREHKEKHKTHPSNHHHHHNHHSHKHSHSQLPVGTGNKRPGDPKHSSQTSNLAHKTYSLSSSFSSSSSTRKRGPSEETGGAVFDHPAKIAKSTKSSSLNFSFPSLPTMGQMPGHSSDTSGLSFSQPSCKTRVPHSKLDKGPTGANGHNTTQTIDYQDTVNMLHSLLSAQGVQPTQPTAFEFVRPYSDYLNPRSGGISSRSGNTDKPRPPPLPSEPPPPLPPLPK
Chain of CDK9/cyclin T1 (P50750 whole entry, the tested form may be a part): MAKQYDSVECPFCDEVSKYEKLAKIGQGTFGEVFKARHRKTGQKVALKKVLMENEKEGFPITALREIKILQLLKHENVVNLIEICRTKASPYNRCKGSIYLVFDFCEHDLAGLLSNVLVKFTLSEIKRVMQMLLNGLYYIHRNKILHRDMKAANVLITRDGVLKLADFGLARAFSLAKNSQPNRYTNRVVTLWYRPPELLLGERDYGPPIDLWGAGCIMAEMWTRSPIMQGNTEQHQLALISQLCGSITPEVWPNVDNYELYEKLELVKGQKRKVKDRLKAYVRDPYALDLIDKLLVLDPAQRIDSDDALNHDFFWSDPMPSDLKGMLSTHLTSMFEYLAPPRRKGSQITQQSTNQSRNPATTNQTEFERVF
Chain of Tubulin (Sus scrofa) (P02550 whole entry, looked up): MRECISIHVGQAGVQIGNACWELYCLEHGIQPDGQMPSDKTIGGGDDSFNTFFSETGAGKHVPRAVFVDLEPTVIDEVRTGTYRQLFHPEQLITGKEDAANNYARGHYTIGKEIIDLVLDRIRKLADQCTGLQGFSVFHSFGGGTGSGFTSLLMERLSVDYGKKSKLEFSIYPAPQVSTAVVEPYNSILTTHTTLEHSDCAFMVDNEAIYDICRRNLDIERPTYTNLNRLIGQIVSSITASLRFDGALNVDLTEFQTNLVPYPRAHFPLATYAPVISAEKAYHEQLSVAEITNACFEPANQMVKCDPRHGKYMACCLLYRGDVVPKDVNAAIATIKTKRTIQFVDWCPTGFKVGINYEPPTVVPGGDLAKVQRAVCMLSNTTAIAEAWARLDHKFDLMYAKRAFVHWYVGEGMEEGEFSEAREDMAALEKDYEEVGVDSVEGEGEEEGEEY
Chain of Tubulin (Sus scrofa) (P02554 whole entry, looked up): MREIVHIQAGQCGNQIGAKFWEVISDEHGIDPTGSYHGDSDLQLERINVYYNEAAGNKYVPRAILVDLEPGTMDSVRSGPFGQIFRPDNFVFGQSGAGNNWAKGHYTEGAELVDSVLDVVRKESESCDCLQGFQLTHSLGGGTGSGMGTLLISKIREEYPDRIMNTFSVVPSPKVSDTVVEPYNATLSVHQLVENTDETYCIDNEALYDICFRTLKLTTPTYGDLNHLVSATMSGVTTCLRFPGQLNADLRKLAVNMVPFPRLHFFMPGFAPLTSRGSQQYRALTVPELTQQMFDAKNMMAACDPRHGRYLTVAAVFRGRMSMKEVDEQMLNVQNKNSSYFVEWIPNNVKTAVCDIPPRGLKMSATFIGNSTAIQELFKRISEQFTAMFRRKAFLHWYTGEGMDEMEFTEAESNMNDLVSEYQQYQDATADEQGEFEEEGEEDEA
Chain of Cyclin-dependent kinase 4/cyclin D1 (P11802 whole entry, the tested form may be a part): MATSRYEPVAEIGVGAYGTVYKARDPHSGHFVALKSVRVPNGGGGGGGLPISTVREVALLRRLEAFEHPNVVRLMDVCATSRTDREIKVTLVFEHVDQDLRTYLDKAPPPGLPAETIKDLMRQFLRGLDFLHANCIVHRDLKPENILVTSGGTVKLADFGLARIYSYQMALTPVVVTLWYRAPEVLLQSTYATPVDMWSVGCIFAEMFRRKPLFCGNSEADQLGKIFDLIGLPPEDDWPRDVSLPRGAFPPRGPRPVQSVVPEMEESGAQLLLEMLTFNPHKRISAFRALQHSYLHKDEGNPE
Chain of Cyclin-dependent kinase 4/cyclin D1 (P24385 whole entry, further chain, the tested form may be a part): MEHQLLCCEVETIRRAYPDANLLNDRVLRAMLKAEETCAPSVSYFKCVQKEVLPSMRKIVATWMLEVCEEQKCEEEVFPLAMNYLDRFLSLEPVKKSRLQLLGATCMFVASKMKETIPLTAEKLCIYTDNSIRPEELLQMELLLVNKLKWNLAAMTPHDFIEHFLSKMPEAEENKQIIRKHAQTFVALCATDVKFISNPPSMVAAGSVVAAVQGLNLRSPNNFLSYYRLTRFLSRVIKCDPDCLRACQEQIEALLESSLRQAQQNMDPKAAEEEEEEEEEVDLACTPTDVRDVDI

For the compound `O=C(COc1ccc(-c2nc3ccccc3c(=O)[nH]2)cc1)Nc1cccc(Cl)c1`, the IC50 (commonly the point on the concentration scale where inhibition reaches its midpoint) in test [1] is 470 nM; in [2] it was over 100000 nM; in [3], over 5000 nM. In addition, the inhibition result in [4] was “Dose-dependent effect”. Further, the Ratio is recorded as 22 in [5], 6.5 in test [15] and 1.07 in test [18]. Besides, the Activity was 0% in [6]; 77% in test [9]; 2.13% in [10]; 5.3% in test [11]; 88% in [12]; 0.7% in [13]. Also, the Activity in test [14] is listed as 0%; in [16] it was 12%; in test [19] it was 36%; in test [20], 68%. For the same compound, the inhibition entry in test [7] and in [8] was “Active” in each case. In addition, the result in test [17] was inactive. Moreover, the EC50 (commonly the concentration giving half of the maximal effect) in test [21] is 800 nM; in [22] it was 10800 nM.
